For assay [1], the system named is HEK293. The assay can be described thus: Cytotoxicity against HEK293 cells after 24 hrs by MTT assay. Type of assay: cell-based, Homo sapiens. Conditions: Homo sapiens, HEK293, 24 h; read-out: IC50. In a few lines:
(§1)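 Cells seeded at 1 × 10⁴/well in DMEM with 10% FBS and held 24 h at 37 °C in CO₂. Compounds diluted in culture medium and incubated 24 h. Medium removed, MTT (5 mg/ml) added for 4 h, formazan dissolved in DMSO, absorbance read at 540 nm. Viability given as percent of untreated cells.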
(In general: Tetrazolium assays rely on reduction of a dye to a coloured formazan, in cell work by metabolically active cells.)

Assay [2] concerns MDA-MB-231. Description: Cell cycle arest in human MDA-MB-231 cells assessed as increase in p21 mRNA expression at 5 uM after 24 hrs by RT-PCR. Type of assay: functional, cell-based. In a few lines: (§2)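 MDA-MB231 cells (1 × 10⁶) grown overnight in six-well plates, treated at 5 µM. Total RNA isolated with Trizol, 1 µg digested with DNase I, then reverse transcribed. Relative mRNA levels of cyclin A1, bax, bcl-2, p21 and p53 measured by real-time PCR against untreated control.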

The subject of assay [3] is MDA-MB-231. Description: Cell cycle arrest in human MDA-MB-231 cells assessed as reduction in bcl2 mRNA expression at 5 uM after 24 hrs by RT-PCR. It counts as functional, cell-based. In a few lines:
as §2

The test system of assay [4] is MDA-MB-231. The assay can be described thus: Induction of apoptosis in human MDA-MB-231 cells assessed as early apoptotic cells at 5 uM after 24 hrs annexin-V FITC and PI staining by flow cytometry. It counts as functional, cell-based. In a few lines:
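MDA-MB231 cells (1 × 10⁶) grown overnight in six-well plates, then given 5 µM final compound or vehicle (0.001% DMSO) for 24 h. Floating and adherent cells harvested by trypsinization and washed with PBS. 1 × 10⁵ cells stained with Annexin V-FITC and propidium iodide and analysed by flow cytometry with 488 nm excitation; Annexin V-FITC read at 535 nm emission.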
On the technique in general: A flow cytometer gives signals particle by particle.

The subject of assay [5] is MDA-MB-231. Description: Cell cycle arrest in human MDA-MB-231 cells assessed as decrease in S phase at 5 uM after 24 hrs annexin-V FITC and PI staining by flow cytometry. Type of assay: functional, cell-based.
Assay [6] relates to MDA-MB-231. Description: Induction of apoptosis in human MDA-MB-231 cells assessed as increase in caspase level at 5 uM after 24 hrs. It counts as functional, cell-based. In a few lines: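 MDA-MB231 cells kept serum-deprived for 4 h, then treated 24 h at 5 µM. Cells incubated with caspase substrate DEVD-rhodamine-110 in a homogeneous caspase assay. Fluorescence of released rhodamine-110 measured at […].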

The test system of assay [7] is MDA-MB-231. The assay can be described thus: Cell cycle arrest in human MDA-MB-231 cells assessed as reduction in cyclin A1 mRNA expression at 5 uM after 24 hrs by RT-PCR. Type of assay: functional, cell-based. A digest of the protocol:
as §2

The test system of assay [8] is MDA-MB-231. The assay can be described thus: Cell cycle arrest in human MDA-MB-231 cells assessed as increase in bax mRNA expression at 5 uM after 24 hrs by RT-PCR. It counts as functional, cell-based. A digest of the protocol:
as §2

Assay [9] deals with MDA-MB-231. Description: Cytotoxicity against human MDA-MB-231 cells after 24 hrs by MTT assay. Type of assay: functional, cell-based. Conditions: Homo sapiens, MDA-MB-231, 24 h; read-out: IC50. A digest of the protocol: as §1
Assay [10] concerns MDA-MB-231. The assay can be described thus: Cell cycle arest in human MDA-MB-231 cells assessed as increase in sub G1 phase at 5 uM after 24 hrs annexin-V FITC and PI staining by flow cytometry. It counts as functional, cell-based.
The subject of assay [11] is MDA-MB-231. Description: Cell cycle arrest in human MDA-MB-231 cells assessed as increase in p53 mRNA expression at 5 uM after 24 hrs by RT-PCR. Type of assay: functional, cell-based. A digest of the protocol: as §2
Assay [12] relates to MDA-MB-231. The assay can be described thus: Induction of apoptosis in human MDA-MB-231 cells assessed as reduction in membrane potential at 5 uM after 24 hrs by flow cytometry. It counts as functional, cell-based. A digest of the protocol: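 MDA-MB-231 cells treated 24 h at 5 µM, collected by trypsinization and washed with PBS. Cells loaded with JC-1 for 15 min at 37 °C, rinsed three times in phenol-red-free high-glucose DMEM and resuspended in prewarmed medium. Membrane potential taken as the red/green (590/530 nm) fluorescence ratio.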

Assay [13] relates to HeLa. The assay can be described thus: Cytotoxicity against human HeLa cells after 24 hrs by MTT assay. Type of assay: functional, cell-based. In a few lines:
as §1

The test system of assay [14] is MCF7. Description: Cytotoxicity against human MCF7 cells after 24 hrs by MTT assay. It counts as functional, cell-based. The settings on record: Homo sapiens, MCF7, 24 h; read-out: IC50. A digest of the protocol: as §1

The results in this text go back to ChEMBL document CHEMBL1177648, “Synthesis and anti breast cancer activity of biphenyl based chalcones” (Bioorg Med Chem, 2010).

Active and inactive are the calls of the source. No cut-off for these calls is given here.

`Cc1cc(O)c(C(=O)/C=C/c2cccc(Cl)c2)c(-c2ccccc2)c1C(=O)/C=C/c1cccc(Cl)c1`: the IC50 in [1] was found to be 15 µM; in [9] it was 4.67 µM; in assay [13] (Homo sapiens, HeLa, 24 h, read-out: IC50), 22 µM; in assay [14] it was 20 µM. Also, the result in assay [2], in assay [3], in [4], in [5], in assay [6] and in [7] was Active. Besides, the result in assay [8], in assay [10], in assay [11] and in [12] was Active.
`Cc1cc(O)c(C(=O)/C=C/c2ccccc2)c(-c2ccc(Cl)cc2)c1C(=O)/C=C/c1ccccc1`: the IC50 was 5 µM in assay [1], 4.4 µM in assay [9], “Not Active” in [13] (hela) and 15 µM in [14]. Further, the result in assay [2], in [3], in assay [4], in [5], in [6] and in assay [7] was Active. Further, the result in assay [10], in [11] and in [12] was Active.

As a reminder, the IC50 is the midpoint of a concentration-inhibition curve.
